Experimental data published in ChEMBL document CHEMBL2331484, “Synthesis and biological evaluation of scopoletin derivatives” (Bioorg Med Chem, 2013).

Tested on: HUVEC
Test: Antiproliferative activity against HUVEC assessed as growth inhibition rate at 100 uM after 24 hrs by MTT assay
Type: functional
Settings: Homo sapiens, read-out: GI
In short: (§1)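 HUVECs (passages 3–5, primary cord isolates) seeded at 1 × 10⁴ cells/well. Medium replaced with M199 containing 1% FBS plus compound. Viability read by MTT after 24 h. Percent inhibition was calculated from A570 minus A630 of treated versus control wells, and IC50 determined. Triplicate experiments, means ± SEM.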

**Q.** For COc1cc2ccc(=O)oc2cc1OCCBr, which inhibition of growth at 100 µM is on record?
**A.** 5.6%

**Q.** CCN(CC)CC(O)COc1cc2oc(=O)ccc2cc1OC (stereo unspecified) was tested. Which inhibition of growth at 100 µM did it give?
**A.** 0.3%

**Q.** With COc1cc2ccc(=O)oc2cc1OCC(=O)c1ccc([N+](=O)[O-])cc1 as the compound, how does the inhibition of growth at 100 µM read?
**A.** 27.2%

**Q.** Which inhibition of growth at 100 µM does the source give for COc1cc2ccc(=O)oc2cc1OCCCl here?
**A.** 3.3%

**Q.** How did the inhibition of growth at 100 µM turn out when COc1cc2ccc(=O)oc2cc1OCC(O)CN1CCOCC1 (stereo unspecified) was run?
**A.** 0.1%

**Q.** For COc1cc2ccc(=O)oc2cc1OCC(O)CN1CCN(C)CC1 (stereo unspecified), which inhibition of growth at 100 µM is on record?
**A.** 3.4%

**Q.** How did the inhibition of growth at 100 µM turn out when COc1cc2ccc(=O)oc2cc1OCC(O)CN1CCCC1 (stereo unspecified) was run?
**A.** 0.3%

**Q.** How did the inhibition of growth at 100 µM turn out when COc1cc2ccc(=O)oc2cc1OCCN1CCOCC1 was run?
**A.** 1.9%

**Q.** How did the inhibition of growth at 100 µM turn out when COc1cc2ccc(=O)oc2cc1OCCNC(C)C was run?
**A.** 0.1%

**Q.** With COc1cc2ccc(=O)oc2cc1OCC(=O)c1ccc(Cl)c(Cl)c1 as the compound, how does the inhibition of growth at 100 µM read?
**A.** 42.8%

**Q.** How did the inhibition of growth at 100 µM turn out when COc1cc2ccc(=O)oc2cc1OCCCCBr was run?
**A.** 16.9%

**Q.** COc1cc2ccc(=O)oc2cc1OCCN1CCCC1 was tested. Which inhibition of growth at 100 µM did it give?
**A.** 7.9%

**Q.** COc1cc2ccc(=O)oc2cc1OCCN1CCN(C)CC1 was tested. Which inhibition of growth at 100 µM did it give?
**A.** 12%

Tested on: HUVEC
Test: Antiproliferative activity against HUVEC assessed as growth inhibition rate at 10 uM after 24 hrs by MTT assay
Type: functional
Settings: Homo sapiens, read-out: GI
In short: as §1

**Q.** Which inhibition of growth at 10 µM does the source give for COc1cc2ccc(=O)oc2cc1OCCBr here?
**A.** 4.9%

**Q.** How did the inhibition of growth at 10 µM turn out when CCN(CC)CC(O)COc1cc2oc(=O)ccc2cc1OC (stereo unspecified) was run?
**A.** 0.5%

**Q.** For COc1cc2ccc(=O)oc2cc1OCC(=O)c1ccc([N+](=O)[O-])cc1, which inhibition of growth at 10 µM is on record?
**A.** 4.1%

**Q.** Which inhibition of growth at 10 µM does the source give for COc1cc2ccc(=O)oc2cc1OCCCl here?
**A.** 0.3%

**Q.** For COc1cc2ccc(=O)oc2cc1OCC(O)CN1CCOCC1 (stereo unspecified), which inhibition of growth at 10 µM is on record?
**A.** 0.4%

**Q.** Which inhibition of growth at 10 µM does the source give for COc1cc2ccc(=O)oc2cc1OCC(O)CN1CCN(C)CC1 (stereo unspecified) here?
**A.** 0.1%

**Q.** With COc1cc2ccc(=O)oc2cc1OCC(O)CN1CCCC1 (stereo unspecified) as the compound, how does the inhibition of growth at 10 µM read?
**A.** 0.5%

**Q.** How did the inhibition of growth at 10 µM turn out when COc1cc2ccc(=O)oc2cc1OCCN1CCOCC1 was run?
**A.** 0%

**Q.** COc1cc2ccc(=O)oc2cc1OCCNC(C)C was tested. Which inhibition of growth at 10 µM did it give?
**A.** 0.1%

**Q.** COc1cc2ccc(=O)oc2cc1OCC(=O)c1ccc(Cl)c(Cl)c1 was tested. Which inhibition of growth at 10 µM did it give?
**A.** 0%

**Q.** COc1cc2ccc(=O)oc2cc1OCCCCBr was tested. Which inhibition of growth at 10 µM did it give?
**A.** 11.2%

**Q.** COc1cc2ccc(=O)oc2cc1OCCN1CCCC1 was tested. Which inhibition of growth at 10 µM did it give?
**A.** 1.9%

**Q.** With COc1cc2ccc(=O)oc2cc1OCCN1CCN(C)CC1 as the compound, how does the inhibition of growth at 10 µM read?
**A.** 0%
